The list is not random: actives were taken first. Their share in the collection is about 3.8%.
TMEM16A act: activators or potentiators of mouse TMEM16A chloride channel; Q8BHY3; HEK293 TMEM16A/YFP-H148Q/I152L, iodide quench fluorescence; hits give low values; B-score at 10 µM; 340,000 tested, 0.3% active;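 active = fluorescence-ratio B-score plate-corrected deviation score at least 3 library SD below zero, with starting fluorescence score within 5 deviations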;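 note: channel opened by trigger with iodide after compound preincubation; score built on the fluorescence ratio of max minus min over baseline; more negative score means more quench and so TMEM16A activation or potentiation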
Target sequence (Q8BHY3 whole entry, looked up): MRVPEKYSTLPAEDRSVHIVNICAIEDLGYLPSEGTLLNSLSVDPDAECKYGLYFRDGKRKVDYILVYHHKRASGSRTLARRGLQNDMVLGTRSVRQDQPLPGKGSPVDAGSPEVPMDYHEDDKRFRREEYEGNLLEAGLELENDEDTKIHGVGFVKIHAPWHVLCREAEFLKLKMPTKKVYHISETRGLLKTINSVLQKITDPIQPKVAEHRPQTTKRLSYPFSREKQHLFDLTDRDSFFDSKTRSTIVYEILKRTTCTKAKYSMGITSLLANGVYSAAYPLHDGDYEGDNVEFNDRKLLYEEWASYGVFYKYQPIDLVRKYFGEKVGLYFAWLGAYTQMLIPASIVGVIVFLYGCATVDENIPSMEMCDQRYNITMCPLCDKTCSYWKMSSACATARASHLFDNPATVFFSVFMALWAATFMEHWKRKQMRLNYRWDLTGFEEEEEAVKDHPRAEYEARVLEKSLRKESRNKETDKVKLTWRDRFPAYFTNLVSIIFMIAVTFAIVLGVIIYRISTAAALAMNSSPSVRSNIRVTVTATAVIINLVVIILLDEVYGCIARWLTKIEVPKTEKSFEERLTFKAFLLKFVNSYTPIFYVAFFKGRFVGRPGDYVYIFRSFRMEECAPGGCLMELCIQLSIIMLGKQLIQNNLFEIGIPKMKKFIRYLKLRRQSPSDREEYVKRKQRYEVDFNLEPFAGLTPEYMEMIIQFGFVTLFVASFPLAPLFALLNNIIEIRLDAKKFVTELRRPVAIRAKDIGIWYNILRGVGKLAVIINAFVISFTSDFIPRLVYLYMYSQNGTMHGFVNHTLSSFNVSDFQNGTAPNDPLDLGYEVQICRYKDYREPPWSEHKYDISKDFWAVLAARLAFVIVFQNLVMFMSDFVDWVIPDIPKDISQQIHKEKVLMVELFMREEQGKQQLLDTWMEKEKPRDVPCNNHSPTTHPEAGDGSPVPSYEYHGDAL
Beta cell apopt: blocks beta cell apoptosis; INS-1E cytokine-induced death, ATP luminescence, 48 h; percent of positive-control rescue, neutral wells zero; AID 435005; protection from apoptosis, % (concentration not given with the values); 300,000 tested, 0.8% active;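 active = Every replicate reaches about 75%, or at least half do and their mean reaches it too, limit read from the data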;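 note: higher means more ATP so stronger rescue from cytokine killing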
CSC inhib: blocks cancer stem cells; cancer stem cell-like cells viability, luminescence; inhibition, % at 7.5 µM; 300,000 tested, 1.1% active; AID 2717; in the data active = inhibition above about 75%; tested in HMLE shEcad cells
MC4R ag barr: agonists of human melanocortin 4 receptor (MC4R) beta-arrestin; U2OS MC4R beta-arrestin complementation, luminescence; percent of melanotan II response, DMSO zero; 360,000 tested, 0.98% active; AID 540308; activation, % at 8.9 µM; P32245;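 active = activation above a per-plate cutoff, the mean activation of sample wells on that plate plus 3 SD, cut at about 8% in these data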
MC4R antag cAMP: human MC4R antagonism in cAMP assay; MC4R-expressing cells, MTII-stimulated cAMP, LANCE TR-FRET; inhibition, % at 6.5 µM; 360,000 tested, 0.48% active;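 active = inhibition above its plate's cutoff, the mean of tested wells on that plate plus 3 SD, cut at about 29% in these data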
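Assay system: human MC4R-expressing U2OS cells; reagent: Melanotan II stimulation of cells; dosing: 6.5 µM single dose; timing: compound 30 min, challenge 1 h, detection 1 h; signal: TR-FRET cAMP assay; replicates: one well per compound, no replicates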
ANO1 block: blocks the mouse calcium-activated chloride channel TMEM16A. HEK293 TMEM16A/YFP iodide influx fluorescence, ionomycin. normalized B-score (activity score, 25-100; higher = stronger inhibition) at 10 µM. 310,000 tested, 1.2% active. AID 588511;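 active = ratio plate-corrected score three or more library SD toward inhibition, starting fluorescence score within five deviations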;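 note: score derived from kinetic fluorescence span divided by baseline fluorescence per well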
Large screens that a line does not name were inactive.

O=C(COC(=O)c1ccccc1C(=O)c1ccccc1)Nc1ccc(SC(F)F)cc1	ANO1 block 100
N#CC1=C(N)NC(SCC(=O)Nc2ccc(Br)cc2)=C(C#N)C12CCCCC2	ANO1 block 100
COc1ccc(S(=O)(=O)NCCSC(C)(C)C)c(Cl)c1Cl	ANO1 block 25
COc1ccc(CNC(=O)C2CCCN2C(=O)Nc2cccc(Cl)c2)cc1 (stereo unspecified)	none (no result: TMEM16A act, Beta cell apopt, CSC inhib, ANO1 block)
CCc1ccc(OC)c(S(=O)(=O)Nc2ccc(Cc3ccncc3)cc2)c1	Beta cell apopt 101
C[C@@H]1CC[C@]2(C(=O)O)CC[C@]3(C)C(=CCC4[C@]56CC[C@@](O)(OC5)C(C)(C)C6CC[C@]43C)C2[C@H]1C (stereo partly specified)	CSC inhib 96, ANO1 block 100
O=C1CCc2cc(S(=O)(=O)N3CCN(c4ccccc4)CC3)cc3c2N1CCC3	none (no result: Beta cell apopt)
Cc1cccc2sc(N(CCCN(C)C)C(=O)c3nc4ccccc4s3)nc12	none
C[C@H](CO)N1C[C@H](C)[C@@H](CN(C)S(=O)(=O)c2ccc(F)cc2)Oc2c(NC(=O)Nc3ccc(C(F)(F)F)cc3)cccc2C1=O	none (no result: ANO1 block)
CC(=O)c1cccc(NC(=O)COc2ccc3oc(=O)cc(C)c3c2)c1	none
COc1ccc(CN2C(=NC(=O)CCc3ccccc3)SC3CS(=O)(=O)CC32)cc1 (stereo unspecified)	none
Cc1ccc(-n2ccc(=O)c(-c3ccnc(SCc4cccc(Cl)c4)n3)n2)cc1	MC4R ag barr 8.6
Cc1ccc(C)c(NC(=O)Cn2nc(-c3ccccc3)nc2-c2ccccc2)c1	none
COc1ccccc1NC(=O)CSc1nnc(-c2ccc(C)cc2)o1	none
Cc1ccc(C)n1-c1ccc(N2CCOCC2)cc1	none
COc1ccc(C(C)(O)c2nc(-c3cccc(C(F)(F)F)c3)cs2)cc1 (stereo unspecified)	none (no result: TMEM16A act, Beta cell apopt, CSC inhib, ANO1 block)
Cc1ccc(NC(=O)c2ccccc2O)cc1	none (no result: CSC inhib)
Cc1ccc(-c2nc3c(c(=O)[nH]c(=O)n3Cc3ccccc3)n2Cc2ccccc2)o1	none (no result: Beta cell apopt, CSC inhib, ANO1 block)
CCOC(=O)CSC1=C(C#N)C(=O)NC(c2ccc(OC)cc2)S1 (stereo unspecified)	none
Cc1cc(C)cc(C(=O)Nc2nnc(SCC(=O)N3CCCc4ccccc43)s2)c1	CSC inhib 75
CCc1nn(CC(=O)NCCCN2CCc3ccccc3C2)c(=O)c2cc3sccc3n12	ANO1 block 100
Cc1cc(SCC(=O)Nc2cccc(S(=O)(=O)NC3=NCCCCC3)c2)nc2ccccc12	TMEM16A act -5.4
O=[N+]([O-])c1ccc(NNC(=S)Nc2ccc(F)cc2)cc1	ANO1 block 100
Cc1[nH]c(=O)[nH]c(=O)c1S(=O)(=O)Nc1ccc(Cl)c([N+](=O)[O-])c1	none
O=C1/C(=N\S(=O)(=O)c2cccs2)C([n+]2cccc(Cc3ccccc3)c2)=C([O-])c2ccccc21	Beta cell apopt 101
O=C(c1ccccc1)c1cc(Cl)ccc1N1C(=O)C=CC1=O	MC4R antag cAMP 58 (no result: Beta cell apopt, CSC inhib, ANO1 block)
CCN(CC(=O)Nc1ccc(NC(C)=O)cc1)C(=O)CCCOc1ccc(C(C)(C)C)cc1	Beta cell apopt 93
O=c1c2ccccc2ncn1CCCOc1ccccc1[N+](=O)[O-]	ANO1 block 25
COc1cccc(NC(=O)CN(C)C(=O)c2ccc(NC(=O)CC3SC(N4CCCC4)=NC3=O)cc2)c1 (stereo unspecified)	none (no result: Beta cell apopt, CSC inhib, ANO1 block)
COC1CC(N)C2OC(c3ccccc3)OCC2O1 (stereo unspecified)	none (no result: TMEM16A act, Beta cell apopt, CSC inhib, ANO1 block)
O=C(Oc1ccc2ccccc2c1Cl)N1CCCC1	none
O=C(N/N=C\c1cn[nH]c1-c1ccc(Cl)cc1)c1cccs1	MC4R ag barr 8.8
NS(=O)(=O)c1ccc(N2CCCC2=O)c([N+](=O)[O-])c1	TMEM16A act -4.9 (no result: Beta cell apopt)
Cc1ccc(O)c(-c2cc(-c3ccccc3[N+](=O)[O-])[nH]n2)c1	MC4R ag barr 8.9
Cc1cccc(C(=O)NNC2=C(C(=O)C(F)(F)F)CCC2)c1O	CSC inhib 110, ANO1 block 100
CCOc1ccc(C2OC34CCCCC3C(C#N)(C#N)C2(C#N)C(=N)O4)cc1OC (stereo unspecified)	TMEM16A act -5
O=S(=O)(NCC1(N2CCOCC2)CCCCC1)c1ccc(Cl)cc1C(F)(F)F	TMEM16A act -18 (no result: CSC inhib)
CCCCNC(=S)Nc1ccc([N+](=O)[O-])cc1	ANO1 block 100
C[C@H]1CN([C@@H](C)CO)S(=O)(=O)c2ccc(-c3cncnc3)cc2O[C@H]1CN(C)C(=O)NC1CCCC1	none (no result: TMEM16A act, Beta cell apopt, CSC inhib, ANO1 block)
CCc1nn(CC(=O)NCCCN2CCN(C)CC2)c(=O)c2cc3sccc3n12	none
COc1cc(C(CCN2CCCC2)c2c(OC)cc(OC)c3ccc(=O)oc23)cc(OC)c1OC (stereo unspecified)	none
CCCCCc1cc(=O)oc2c(C(CCN3CCCCC3)c3cc(OC)c(OC)c(OC)c3)c(OC)cc(OC)c12 (stereo unspecified)	CSC inhib 79

Screens from PubChem.
